Experimental data reported in ChEMBL document CHEMBL1649436, “Antiviral activity of MK-4965, a novel nonnucleoside reverse transcriptase inhibitor” (Antimicrob Agents Chemother, 2009).

Experiments:
[1] = system: Human immunodeficiency virus 1; assay: Antiviral activity against HIV1 CRF02_AG harboring mutant reverse transcriptase relative to HIV1 CNDO with wild type reverse transcriptase; format: functional
How it was run: (§1)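 Single-cycle PhenoScreen assay run by Monogram Biosciences, using viruses carrying RT sequences from clinical isolates, subtypes/CRFs or PI/NRTI-resistant clade B viruses; nine serial drug concentrations; activity expressed relative to drug-sensitive reference strain CNDO (protease and RT from NL4-3), with multidrug-resistant MDRC4 as assay-performance control.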

[2] = system: HL-60; assay: Cytotoxicity against human HL60 cells after 24 to 72 hrs by alamar blue assay; format: cell-based
How it was run: (§2)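 Cytotoxicity measured with Alamar blue after incubation at 37°C in 5% CO2 for 24, 48 or 72 h, in stationary and activated primary cells (CD4 cells, monocytes, PBMC, macrophages) and proliferating lines (MT4, SupT1, HL60).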

[3] = Cytotoxicity against activated human macrophage after 24 to 72 hrs by alamar blue assay; format: cell-based; how it was run: as §2
[4] = Cytotoxicity against stationary-phase human monocyte after 24 to 72 hrs by alamar blue assay; format: cell-based; how it was run: as §2
[5] = system: Human immunodeficiency virus 1; assay: Antiviral activity against HIV1 clade F1 harboring mutant reverse transcriptase relative to HIV1 CNDO with wild type reverse transcriptase; format: functional
[6] = Cytotoxicity against stationary-phase human macrophage after 24 to 72 hrs by alamar blue assay; format: cell-based; how it was run: as §2
[7] = system: Human immunodeficiency virus 1; assay: Antiviral activity against HIV1 isolate R8 harboring reverse transcriptase Y188L mutant relative to drug-sensitive HIV1 CNDO; format: functional; how it was run: as §1
[8] = system: Human immunodeficiency virus 1; assay: Antiviral activity against HIV1 isolate R8 harboring wild type reverse transcriptase infected in human MT4 cells assessed as inhibition of viral replication after 72 hrs in presence of 50% human serum; format: functional; details: Human immunodeficiency virus 1, isolate R8, MT4, 72 h
How it was run: (§3)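 Multiple-cycle assay: MT-4 cells (2.5 × 10^5) infected with R8-based virus at low MOI, no inhibitor, 24 h at 37°C, 5% CO2; washed, reseeded at 5 × 10^4 cells in RPMI 1640 with 10% FBS or 50% type AB human serum; threefold serial dilutions from 833 nM to 0.32 nM; 72 h; p24 in medium by AlphaScreen; EC95 = lowest concentration giving ≥95% p24 reduction versus untreated.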

[9] = system: Human immunodeficiency virus 1; assay: Selectivity ratio of IC50 for HIV1 isolate R8 reverse transcriptase K103N mutant to IC50 for HIV1 isolate R8 reverse transcriptase
[10] = system: Human immunodeficiency virus 1; assay: Antiviral activity against HIV1 isolate R8 harboring reverse transcriptase K103N and G190A mutant relative to drug-sensitive HIV1 CNDO; format: functional; how it was run: as §1
[11] = system: Human immunodeficiency virus 1; assay: Ratio of EC95 for HIV1 isolate R8 harboring wild type reverse transcriptase in presence of 50% human serum to EC95 for HIV1 isolate R8 harboring wild type reverse transcriptase in presence of 10% FBS; format: functional
How it was run: (§4)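 Ratios of EC95 values from the MT-4 multiple-cycle assay: R8 variants infected 24 h at low MOI, then reseeded in RPMI 1640 with 10% FBS or 50% type AB human serum with threefold dilutions (833–0.32 nM) for 72 h; p24 by AlphaScreen; EC95 = lowest concentration cutting p24 ≥95% versus untreated controls.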

[12] = system: Human immunodeficiency virus 1; assay: Selectivity ratio of IC50 for HIV1 isolate R8 reverse transcriptase Y181C mutant to IC50 for HIV1 isolate R8 reverse transcriptase
[13] = system: Human immunodeficiency virus 1; assay: Antiviral activity against HIV1 CRF17_BF harboring mutant reverse transcriptase relative to HIV1 CNDO with wild type reverse transcriptase; format: functional; how it was run: as §1
[14] = system: MT4; assay: Cytotoxicity against human MT4 cells after 24 to 72 hrs by alamar blue assay; format: cell-based; how it was run: as §2
[15] = system: Human immunodeficiency virus 1; assay: Antiviral activity against HIV1 CRF01_AE harboring mutant reverse transcriptase relative to HIV1 CNDO with wild type reverse transcriptase; format: functional; how it was run: as §1
[16] = system: Human immunodeficiency virus 1; assay: Antiviral activity against HIV1 clade A harboring mutant reverse transcriptase relative to HIV1 CNDO with wild type reverse transcriptase; format: functional
[17] = system: Human immunodeficiency virus 1; assay: Antiviral activity against HIV1 clade G harboring mutant reverse transcriptase relative to HIV1 CNDO with wild type reverse transcriptase; format: functional
[18] = system: Human immunodeficiency virus 1; assay: Antiviral activity against HIV1 clade C harboring mutant reverse transcriptase relative to HIV1 CNDO with wild type reverse transcriptase; format: functional
[19] = system: Human immunodeficiency virus 1; assay: Antiviral activity against HIV1 isolate R8 harboring reverse transcriptase V106A, G190A and F227L mutant relative to drug-sensitive HIV1 CNDO; format: functional; how it was run: as §1
[20] = system: Human immunodeficiency virus 1; assay: Ratio of EC95 for HIV1 isolate R8 harboring reverse transcriptase K103N mutant in presence of 50% human serum to EC95 for HIV1 isolate R8 harboring reverse transcriptase K103N mutant in presence of 10% FBS; format: functional; how it was run: as §4
[21] = system: Human immunodeficiency virus 1; assay: Antiviral activity against HIV1 isolate R8 harboring reverse transcriptase Y181C mutant infected in human MT4 cells assessed as inhibition of viral replication after 72 hrs in presence of 10% FBS; format: functional; details: Human immunodeficiency virus 1, isolate R8, MT4, 72 h; how it was run: as §3
[22] = Cytotoxicity against activated human CD4+ T cells after 24 to 72 hrs by alamar blue assay; format: cell-based; details: T-cell; how it was run: as §2
[23] = system: Human immunodeficiency virus 1; assay: Ratio of EC95 for HIV1 isolate R8 harboring reverse transcriptase K103N and Y181C mutant in presence of 50% human serum to EC95 for HIV1 isolate R8 harboring wild type reverse transcriptase in presence of 50% human serum; format: functional; how it was run: as §4
[24] = Cytotoxicity against stationary-phase human CD4+ T cells after 24 to 72 hrs by alamar blue assay; format: cell-based; details: T-cell; how it was run: as §2
[25] = system: Human immunodeficiency virus 1; assay: Antiviral activity against HIV1 isolate R8 harboring reverse transcriptase K103N mutant infected in human MT4 cells assessed as inhibition of viral replication after 72 hrs in presence of 10% FBS; format: functional; details: Human immunodeficiency virus 1, isolate R8, MT4, 72 h; how it was run: as §3
[26] = Cytotoxicity against human SupT1 cells after 24 to 72 hrs by alamar blue assay; format: cell-based; details: SUP-T1; how it was run: as §2
[27] = system: Human immunodeficiency virus 1; assay: Ratio of EC95 for HIV1 isolate R8 harboring reverse transcriptase Y181C mutant in presence of 50% human serum to EC95 for HIV1 isolate R8 harboring reverse transcriptase Y181C mutant in presence of 10% FBS; format: functional; how it was run: as §4
[28] = system: Human immunodeficiency virus 1; assay: Antiviral activity against HIV1 isolate R8 harboring reverse transcriptase L100I mutant relative to drug-sensitive HIV1 CNDO; format: functional; how it was run: as §1
[29] = system: Human immunodeficiency virus 1; assay: Ratio of EC95 for HIV1 isolate R8 harboring reverse transcriptase K103N mutant in presence of 50% human serum to EC95 for HIV1 isolate R8 harboring wild type reverse transcriptase in presence of 50% human serum; format: functional; how it was run: as §4
[30] = system: Human immunodeficiency virus 1; assay: Antiviral activity against NRTI-resistant HIV1 harboring mutant reverse transcriptase relative to HIV1 CNDO with wild type reverse transcriptase; format: functional; how it was run: as §1
[31] = system: Human immunodeficiency virus 1; assay: Antiviral activity against PI-resistant HIV1 harboring mutant reverse transcriptase relative to HIV1 CNDO with wild type reverse transcriptase; format: functional; how it was run: as §1
[32] = system: Human immunodeficiency virus 1; assay: Antiviral activity against NRTI-, PI-resistant HIV1 harboring mutant reverse transcriptase relative to HIV1 CNDO with wild type reverse transcriptase; format: functional; how it was run: as §1
[33] = system: PBMC; assay: Cytotoxicity against stationary-phase human PBMC after 24 to 72 hrs by alamar blue assay; format: cell-based; how it was run: as §2
[34] = system: Plasma; assay: Plasma protein binding in HIV1 infected patient; format: ADME, cell-free; details: human
[35] = system: Human immunodeficiency virus 1; assay: Antiviral activity against HIV1 isolate R8 harboring reverse transcriptase K103N and Y181C mutant infected in human MT4 cells assessed as inhibition of viral replication after 72 hrs in presence of 50% human serum; format: functional; details: Human immunodeficiency virus 1, isolate R8, MT4, 72 h; how it was run: as §3
[36] = Cytotoxicity against activated human monocyte after 24 to 72 hrs by alamar blue assay; format: cell-based; how it was run: as §2
[37] = system: Human immunodeficiency virus 1; assay: Antiviral activity against HIV1 clade B harboring mutant reverse transcriptase relative to HIV1 CNDO with wild type reverse transcriptase; format: functional
[38] = system: Human immunodeficiency virus 1; assay: Antiviral activity against HIV1 isolate R8 harboring reverse transcriptase Y181C mutant infected in human MT4 cells assessed as inhibition of viral replication after 72 hrs in presence of 50% human serum; format: functional; details: Human immunodeficiency virus 1, isolate R8, MT4, 72 h; how it was run: as §3
[39] = system: Human immunodeficiency virus 1; assay: Antiviral activity against HIV1 isolate R8 harboring reverse transcriptase K103N mutant infected in human MT4 cells assessed as inhibition of viral replication after 72 hrs in presence of 50% human serum; format: functional; details: Human immunodeficiency virus 1, isolate R8, MT4, 72 h; how it was run: as §3
[40] = system: Human immunodeficiency virus 1; assay: Ratio of EC95 for HIV1 isolate R8 harboring reverse transcriptase Y181C mutant in presence of 50% human serum to EC95 for HIV1 isolate R8 harboring wild type reverse transcriptase in presence of 50% human serum; format: functional; how it was run: as §4
[41] = system: Human immunodeficiency virus 1; assay: Antiviral activity against HIV1 isolate R8 harboring wild type reverse transcriptase infected in human MT4 cells assessed as inhibition of viral replication after 72 hrs in presence of 10% FBS; format: functional; details: Human immunodeficiency virus 1, isolate R8, MT4, 72 h; how it was run: as §3
[42] = system: Human immunodeficiency virus 1; assay: Antiviral activity against HIV1 clade H harboring mutant reverse transcriptase relative to HIV1 CNDO with wild type reverse transcriptase; format: functional
[43] = system: PBMC; assay: Cytotoxicity against activated human PBMC after 24 to 72 hrs by alamar blue assay; format: cell-based; how it was run: as §2
[44] = system: Human immunodeficiency virus 1; assay: Antiviral activity against HIV1 clade D harboring mutant reverse transcriptase relative to HIV1 CNDO with wild type reverse transcriptase; format: functional
[45] = system: Human immunodeficiency virus 1; assay: Ratio of EC95 for HIV1 isolate R8 harboring reverse transcriptase K103N and Y181C mutant in presence of 50% human serum to EC95 for HIV1 isolate R8 harboring reverse transcriptase K103N and Y181C mutant in presence of 10% FBS; format: functional; how it was run: as §4
[46] = system: Human immunodeficiency virus 1; assay: Antiviral activity against HIV1 isolate R8 harboring reverse transcriptase K103N and Y181C mutant infected in human MT4 cells assessed as inhibition of viral replication after 72 hrs in presence of 10% FBS; format: functional; details: Human immunodeficiency virus 1, isolate R8, MT4, 72 h; how it was run: as §3

For `N#Cc1cc(Cl)cc(Oc2cc(OCc3n[nH]c4nc(N)ccc34)ccc2Cl)c1`, the “fold change (FC)” value [1] was 0.92, the EC50 [2] was greater than 3000 nM and the EC50 [3] was greater than 3000 nM. The EC50 [4] was greater than 3000 nM, the “fold change (FC)” value [5] was 0.72 and the EC50 [6] was greater than 3000 nM. It also gave a fold change (FC) [7] greater than 100, an EC95 [8] of 29 nM and a fold change (FC) [9] of 2. The “fold change (FC)” value [10] was 5, the “fold change (FC)” value [11] was 4 and the fold change (FC) [12] was 2. For the same compound, the “fold change (FC)” value [13] was 1.15, the EC50 [14] was greater than 3000 nM and the “fold change (FC)” value [15] was 0.9. For the same compound, the “fold change (FC)” value [16] was 0.73, the “fold change (FC)” value [17] was 0.58 and the “fold change (FC)” value [18] was 1.07. For the same compound, the fold change (FC) [19] was greater than 100, the “fold change (FC)” value [20] was 4 and the EC95 [21] was 30 nM. For the same compound, the EC50 [22] was greater than 3000 nM, the “fold change (FC)” value [23] was 15 and the EC50 [24] was greater than 3000 nM. The EC95 [25] was 13 nM, the EC50 [26] was greater than 3000 nM and the “fold change (FC)” value [27] was 4. For the same compound, the “fold change (FC)” value [28] was 0.9, the “fold change (FC)” value [29] was 2 and the fold change (FC) [30] was 0.3. For the same compound, the fold change (FC) [31] was 0.84, the “fold change (FC)” value [32] was 0.18 and the EC50 [33] was greater than 3000 nM. It also gave an Activity [34] of 96.5%, an EC95 [35] of 447 nM and an EC50 [36] greater than 3000 nM. For the same compound, the “fold change (FC)” value [37] was 1.25, the EC95 [38] was 184 nM and the EC95 [39] was 58 nM. The “fold change (FC)” value [40] was 6, the EC95 [41] was 4.4 nM and the “fold change (FC)” value [42] was 0.22. For the same compound, the EC50 [43] was greater than 3000 nM, the “fold change (FC)” value [44] was 0.56 and the “fold change (FC)” value [45] was 4. It also gave an EC95 [46] of 128 nM.
